How the values were obtained:
Assay type in all cases: functional
Staphylococcus aureus [1] = assay: Antimicrobial activity against Staphylococcus aureus at 20 ug/8 mm disk at pH 7 by agar diffusion method
Procedure, shortened: (§1)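 Agar disk diffusion against S. aureus. Samples dissolved at 1 mg/mL in CH2Cl2/MeOH (95:5 v/v), plus a 10-fold dilution in the same vehicle; 20 µL of each applied to 8 mm paper disks and air-dried 30 min. Disks placed on S. aureus-seeded agar at pH 7 and pH 8, incubated overnight at 35 °C. Read-out: inhibition zone diameter (mm).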

Staphylococcus aureus [2] = assay: Antimicrobial activity against Staphylococcus aureus at 2 ug/8 mm disk at pH 8 by agar diffusion method; procedure, shortened: as §1
Staphylococcus aureus [3] = assay: Antimicrobial activity against Staphylococcus aureus at 2 ug/8 mm disk at pH 7 by agar diffusion method; procedure, shortened: as §1
Staphylococcus aureus [4] = assay: Antimicrobial activity against Staphylococcus aureus at 20 ug/8 mm disk at pH 8 by agar diffusion method; procedure, shortened: as §1

`COC[C@H]1O[C@@H](O[C@@H]2OC[C@@H]3O[C@@]4(OC[C@@H](OC(=O)c5c(C)cc(O)cc5O)[C@H](OC=O)[C@H]4O)O[C@H]3[C@H]2O)[C@@H](OC)[C@@H](O)[C@@H]1O[C@@H]1O[C@H](C)[C@H](OC)[C@H](O[C@@H]2O[C@H](C)[C@H]3O[C@]4(C[C@@H](O)[C@H](O[C@H]5C[C@@H](O[C@H]6C[C@](C)([N+](=O)[O-])[C@@H](OC)[C@H](C)O6)[C@H](OC(=O)c6c(C)c(Cl)c(O)c(Cl)c6OC)[C@@H](C)O5)[C@@H](C)O4)O[C@]3(C)[C@@H]2O)[C@H]1O` was tested, and the “inhibition zone (IZ)” value (Staphylococcus aureus [1]) was 21 mm, the “inhibition zone (IZ)” value (Staphylococcus aureus [2]) was 15 mm and the “inhibition zone (IZ)” value (Staphylococcus aureus [3]) was 17 mm. For the same molecule, the “inhibition zone (IZ)” value (Staphylococcus aureus [4]) was 18 mm.
In the case of `COC[C@H]1O[C@@H](O[C@@H]2OC[C@@H]3O[C@@]4(OC[C@@H](OC(=O)c5c(C)cc(O)cc5O)[C@@H]5OCO[C@H]54)O[C@H]3[C@H]2O)[C@@H](OC)[C@@H](O)[C@@H]1O[C@@H]1O[C@H](C)[C@H](OC)[C@H](O[C@@H]2O[C@H](C)[C@H]3O[C@]4(C[C@@H](O)[C@H](O[C@H]5C[C@@H](O[C@H]6C[C@](C)([N+](=O)[O-])[C@@H](OC)[C@H](C)O6)[C@H](OC(=O)c6c(C)cc(O)c(Cl)c6O)[C@@H](C)O5)[C@@H](C)O4)O[C@]3(C)[C@@H]2O)[C@H]1O`, the “inhibition zone (IZ)” value (Staphylococcus aureus [1]) is reported as 22 mm, the “inhibition zone (IZ)” value (Staphylococcus aureus [2]) is reported as 16 mm and the “inhibition zone (IZ)” value (Staphylococcus aureus [3]) is reported as 17 mm. The “inhibition zone (IZ)” value (Staphylococcus aureus [4]) was 18 mm.
For `COC[C@H]1O[C@@H](O[C@@H]2OC[C@@H]3O[C@@]4(OC[C@@H](OC(=O)c5c(C)cc(O)cc5O)[C@@H]5OCO[C@H]54)O[C@H]3[C@H]2O)[C@@H](OC)[C@@H](O)[C@@H]1O[C@@H]1O[C@H](C)[C@H](OC)[C@H](O[C@@H]2O[C@H](C)[C@H]3O[C@]4(C[C@@H](O)[C@H](O[C@H]5C[C@@H](O[C@H]6C[C@](C)([N+](=O)[O-])[C@@H](OC)[C@H](C)O6)[C@H](OC(=O)c6c(C)cc(O)c(Cl)c6OC)[C@@H](C)O5)[C@@H](C)O4)O[C@]3(C)[C@@H]2O)[C@H]1O`, the “inhibition zone (IZ)” value (Staphylococcus aureus [1]) was 20 mm, the “inhibition zone (IZ)” value (Staphylococcus aureus [2]) was 16 mm and the “inhibition zone (IZ)” value (Staphylococcus aureus [3]) was 17 mm. The “inhibition zone (IZ)” value (Staphylococcus aureus [4]) was 17 mm.
With `COC[C@H]1O[C@@H](O[C@@H]2OC[C@@H]3O[C@@]4(OC[C@@H](OC(=O)c5c(C)cc(O)cc5O)[C@@H]5OCO[C@H]54)O[C@H]3[C@H]2O)[C@@H](OC)[C@@H](O)[C@@H]1O[C@@H]1O[C@H](C)[C@H](OC)[C@H](O[C@@H]2O[C@H](C)[C@H]3O[C@]4(C[C@@H](O)[C@H](O[C@H]5C[C@@H](O[C@H]6C[C@](C)([N+](=O)[O-])[C@@H](OC)[C@H](C)O6)[C@H](OC(=O)c6c(C)c(Cl)c(O)c(Cl)c6OC)[C@@H](C)O5)[C@@H](C)O4)O[C@]3(C)[C@@H]2O)[C@H]1O` [EVERNIMICIN] the “inhibition zone (IZ)” value (Staphylococcus aureus [1]) was 26 mm, the “inhibition zone (IZ)” value (Staphylococcus aureus [2]) was 19 mm and the “inhibition zone (IZ)” value (Staphylococcus aureus [3]) was 23 mm. For the same molecule, the “inhibition zone (IZ)” value (Staphylococcus aureus [4]) was 21 mm.
In the case of `COC[C@H]1O[C@@H](O[C@@H]2OC[C@@H]3O[C@@]4(OC[C@@H](OC(=O)c5c(C)cc(O)cc5O)[C@@H]5OCO[C@H]54)O[C@H]3[C@H]2O)[C@@H](OC)[C@@H](O)[C@@H]1O`, the “inhibition zone (IZ)” value (Staphylococcus aureus [1]) is reported as 10 mm, the “inhibition zone (IZ)” value (Staphylococcus aureus [2]) is reported as 8 mm and the “inhibition zone (IZ)” value (Staphylococcus aureus [3]) is reported as 8 mm. The “inhibition zone (IZ)” value (Staphylococcus aureus [4]) was 8 mm.
`COC[C@H]1O[C@@H](O[C@@H]2OC[C@@H]3O[C@@]4(OC[C@@H](OC(=O)c5c(C)cc(O)cc5O)[C@@H]5OCO[C@H]54)O[C@H]3[C@H]2O)[C@@H](OC)[C@@H](O)[C@@H]1O[C@@H]1O[C@H](C)[C@H](OC)[C@H](O[C@@H]2O[C@H](C)[C@H]3O[C@]4(C[C@@H](O)[C@H](O[C@H]5C[C@@H](O[C@H]6C[C@](C)([N+](=O)[O-])[C@@H](O)[C@H](C)O6)[C@H](OC(=O)c6c(C)c(Cl)c(O)c(Cl)c6OC)[C@@H](C)O5)[C@@H](C)O4)O[C@]3(C)[C@@H]2O)[C@H]1O` was tested, and the “inhibition zone (IZ)” value (Staphylococcus aureus [1]) was 23 mm, the “inhibition zone (IZ)” value (Staphylococcus aureus [2]) was 18 mm and the “inhibition zone (IZ)” value (Staphylococcus aureus [3]) was 20 mm. The “inhibition zone (IZ)” value (Staphylococcus aureus [4]) was 20 mm.
